From ChEMBL document CHEMBL1135739, “Radiolabeled amino acids for tumor imaging with PET: radiosynthesis and biological evaluation of 2-amino-3-[18F]fluoro-2-methylpropanoic acid and 3-[18F]fluoro-2-methyl-2-(methylamino)propanoic acid” (J Med Chem, 2002)

Columns and labels:
Rattus norvegicus [1] = species: Rattus norvegicus; experiment: Radioactivity distribution in kidney of normal fischer rat after injection of [18F]fluoro-2-methylpropanoic acid after 120 min.; assay type: ADME, organism-based; details: in vivo, 2 h
Procedure, shortened: (§1)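 Normal male Fischer 344 rats (200–250 g), anesthetized with i.m. ketamine:xylazine (1:1), got ~85 μCi of tracer in 0.3 mL sterile water i.v. via tail-vein catheter. Groups of four were killed at 5, 30, 60 or 120 min. Tissues were weighed and gamma-counted against dose standards, and counts were decay-corrected to %ID/g. Results are mean ± standard error (n = 4), compared by one-way ANOVA.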

Rattus norvegicus [2] = species: Rattus norvegicus; experiment: Radioactivity distribution in kidney of normal fischer rat after injection of [18F]fluoro-2-methylpropanoic acid after 5 min.; assay type: ADME, organism-based; details: in vivo
Procedure, shortened: (§2)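 Male Fischer 344 rats (200–250 g), fed ad libitum, anesthetized with intramuscular ketamine:xylazine (1:1, 0.1 mL/100 g). About 85 μCi tracer in 0.3 mL sterile water was given by tail-vein catheter. Groups of four were killed at 5, 30, 60 or 120 min. Tissues were weighed and gamma-counted against dose standards, decay-corrected, and expressed as %ID/g (mean ± standard error).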

Rattus norvegicus [3] = species: Rattus norvegicus; experiment: Radioactivity distribution in kidney of normal fischer rat after injection of [18F]fluoro-2-methylpropanoic acid after 60 min.; assay type: ADME, organism-based; details: in vivo, 1 h; procedure, shortened: as §2
Rattus norvegicus [4] = species: Rattus norvegicus; experiment: Radioactivity distribution in brain of normal fischer rat after injection of [18F]fluoro-2-methylpropanoic acid after 120 min.; assay type: ADME, organism-based; details: in vivo, 2 h; procedure, shortened: as §1
Rattus norvegicus [5] = species: Rattus norvegicus; experiment: Radioactivity distribution in brain of normal fischer rat after injection of [18F]fluoro-2-methylpropanoic acid after 5 min.; assay type: ADME, organism-based; details: in vivo; procedure, shortened: as §1
Rattus norvegicus [6] = species: Rattus norvegicus; experiment: Radioactivity distribution in spleen of normal fischer rat after injection of [18F]fluoro-2-methylpropanoic acid after 5 min.; assay type: ADME, organism-based; details: in vivo
Procedure, shortened: (§3)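 Male Fischer 344 rats (200–250 g), fed ad libitum, under intramuscular ketamine:xylazine anesthesia, got ~85 μCi radiotracer in 0.3 mL sterile water by tail-vein catheter. Groups of four were killed at 5, 30, 60 or 120 min. Dissected tissues were weighed and gamma-counted with dose standards. Counts were decay-corrected and given as %ID/g, mean ± standard error. Tissues were compared by one-way ANOVA.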

Rattus norvegicus [7] = species: Rattus norvegicus; experiment: Radioactivity distribution in spleen of normal fischer rat after injection of [18F]fluoro-2-methylpropanoic acid after 60 min.; assay type: ADME, organism-based; details: in vivo, 1 h; procedure, shortened: as §3
Rattus norvegicus [8] = species: Rattus norvegicus; experiment: Radioactivity distribution in spleen of tumor-bearing fischer rat after injection of [18F]fluoro-2-methylpropanoic acid after 120 min; assay type: ADME, organism-based; details: in vivo, 2 h
Procedure, shortened: (§4)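 Male Fischer rats had 4×10^4 9L gliosarcoma cells implanted stereotactically into the brain, 3 mm right of midline, 1 mm anterior to bregma, 5 mm deep. They were used 17–19 days later. Awake, restrained rats got ~35 μCi in 0.3 mL sterile water by tail vein and were killed at 5, 60 or 120 min. Tissues, tumor and contralateral brain were gamma-counted, decay-corrected, as %ID/g, mean ± SE, n = 4–5.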

Rattus norvegicus [9] = species: Rattus norvegicus; experiment: Radioactivity distribution in spleen of tumor-bearing fischer rat after injection of [18F]fluoro-2-methylpropanoic acid after 5 min; assay type: ADME, organism-based; details: in vivo; procedure, shortened: as §4
Rattus norvegicus [10] = species: Rattus norvegicus; experiment: Radioactivity distribution in spleen of normal fischer rat after injection of [18F]fluoro-2-methylpropanoic acid after 120 min.; assay type: ADME, organism-based; details: in vivo, 2 h; procedure, shortened: as §3
Rattus norvegicus [11] = species: Rattus norvegicus; experiment: Radioactivity distribution in lung of normal fischer rat after injection of [18F]fluoro-2-methylpropanoic acid after 5 min.; assay type: ADME, organism-based; details: in vivo; procedure, shortened: as §2
Rattus norvegicus [12] = species: Rattus norvegicus; experiment: Radioactivity distribution in lung of normal fischer rat after injection of [18F]-fluoro-2-methylpropanoic acid after 60 min.; assay type: ADME, organism-based; details: in vivo, 1 h; procedure, shortened: as §2
Rattus norvegicus [13] = species: Rattus norvegicus; experiment: Radioactivity distribution in lung of tumor-bearing fischer rat after injection of [18F]-fluoro-2-methylpropanoic acid after 120 min; assay type: ADME, organism-based; details: in vivo, 2 h
Procedure, shortened: (§5)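 Male Fischer 344 rats carried intracranial 9L gliosarcoma, stereotactically implanted (4×10^4 cells) and used 17–19 days later. Awake, restrained animals received about 35 μCi tracer in 0.3 mL sterile water via the tail vein and were killed at 5, 60 or 120 min (n = 4–5). Tissues were weighed, gamma-counted, decay-corrected and reported as %ID/g ± standard error.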

Rattus norvegicus [14] = species: Rattus norvegicus; experiment: Radioactivity distribution in pancreas of normal fischer rat after injection of [18F]fluoro-2-methylpropanoic acid after 120 min.; assay type: ADME, organism-based; details: in vivo, 2 h; procedure, shortened: as §2
Rattus norvegicus [15] = species: Rattus norvegicus; experiment: Radioactivity distribution in pancreas of normal fischer rat after injection of [18F]fluoro-2-methylpropanoic acid after 30 min.; assay type: ADME, organism-based; details: in vivo, 0.5 h; procedure, shortened: as §2
Rattus norvegicus [16] = species: Rattus norvegicus; experiment: Radioactivity distribution in pancreas of normal fischer rat after injection of [18F]fluoro-2-methylpropanoic acid after 5 min.; assay type: ADME, organism-based; details: in vivo; procedure, shortened: as §2
Rattus norvegicus [17] = species: Rattus norvegicus; experiment: Radioactivity distribution in muscle of normal fischer rat after injection of [18F]fluoro-2-methylpropanoic acid after 30 min.; assay type: ADME, organism-based, Muscle tissue; details: in vivo, 0.5 h; procedure, shortened: as §2
Rattus norvegicus [18] = species: Rattus norvegicus; experiment: Radioactivity distribution in muscle of normal fischer rat after injection of [18F]-fluoro-2-methylpropanoic acid after 5 min.; assay type: ADME, organism-based, Muscle tissue; details: in vivo; procedure, shortened: as §2
Rattus norvegicus [19] = species: Rattus norvegicus; experiment: Radioactivity distribution in lung of tumor-bearing fischer rat after injection of [18F]-fluoro-2-methylpropanoic acid after 5 min; assay type: ADME, organism-based; details: in vivo; procedure, shortened: as §5
Rattus norvegicus [20] = species: Rattus norvegicus; experiment: Radioactivity distribution in bone of normal fischer rat after injection of [18F]fluoro-2-methylpropanoic acid after 120 min.; assay type: ADME, organism-based, Bone element; details: in vivo, 2 h; procedure, shortened: as §1
Rattus norvegicus [21] = species: Rattus norvegicus; experiment: Radioactivity distribution in bone of tumor-bearing fischer rat after injection of [18F]fluoro-2-methylpropanoic acid after 5 min; assay type: ADME, organism-based, Bone element; details: in vivo
Procedure, shortened: (§6)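 Male Fischer 344 rats carried intracranial 9L gliosarcoma, implanted stereotactically (4×10^4 cells) and used 17–19 days later. Awake restrained rats got ~35 μCi of tracer in 0.3 mL sterile water by tail-vein injection and were killed at 5, 60 or 120 min. Tissues were weighed and gamma-counted, and counts were decay-corrected to %ID/g. Results are mean ± standard error; n = 4 at 5 and 120 min, n = 5 at 60 min.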

Rattus norvegicus [22] = species: Rattus norvegicus; experiment: Radioactivity distribution in heart of normal fischer rat after injection of [18F]fluoro-2-methylpropanoic acid after 120 min.; assay type: ADME, organism-based; details: in vivo, 2 h; procedure, shortened: as §1
Rattus norvegicus [23] = species: Rattus norvegicus; experiment: Radioactivity distribution in heart of normal fischer rat after injection of [18F]-fluoro-2-methylpropanoic acid after 60 min.; assay type: ADME, organism-based; details: in vivo, 1 h; procedure, shortened: as §1
Rattus norvegicus [24] = species: Rattus norvegicus; experiment: Radioactivity distribution in blood of normal fischer rat after injection of [18F]fluoro-2-methylpropanoic acid after 5 min.; assay type: ADME, organism-based; details: in vivo; procedure, shortened: as §1
Rattus norvegicus [25] = species: Rattus norvegicus; experiment: Radioactivity distribution in blood of normal fischer rat after injection of [18F]fluoro-2-methylpropanoic acid after 60 min.; assay type: ADME, organism-based; details: in vivo, 1 h; procedure, shortened: as §1
Rattus norvegicus [26] = species: Rattus norvegicus; experiment: Radioactivity distribution in heart of tumor-bearing fischer rat after injection of [18F]fluoro-2-methylpropanoic acid after 120 min; assay type: ADME, organism-based; details: in vivo, 2 h; procedure, shortened: as §6
Rattus norvegicus [27] = species: Rattus norvegicus; experiment: Radioactivity distribution in heart of tumor-bearing fischer rat after injection of [18F]fluoro-2-methylpropanoic acid after 5 min; assay type: ADME, organism-based; details: in vivo; procedure, shortened: as §6
Rattus norvegicus [28] = species: Rattus norvegicus; experiment: Radioactivity distribution in heart of tumor-bearing fischer rat after injection of [18F]fluoro-2-methylpropanoic acid after 60 min; assay type: ADME, organism-based; details: in vivo, 1 h; procedure, shortened: as §6
Rattus norvegicus [29] = species: Rattus norvegicus; experiment: Radioactivity distribution in pancreas of tumor-bearing fischer rat after injection of [18F]-fluoro-2-methylpropanoic acid after 5 min; assay type: ADME, organism-based; details: in vivo; procedure, shortened: as §5
Rattus norvegicus [30] = species: Rattus norvegicus; experiment: Radioactivity distribution in spleen of normal fischer rat after injection of [18F]fluoro-2-methylpropanoic acid after 30 min.; assay type: ADME, organism-based; details: in vivo, 0.5 h; procedure, shortened: as §3
Rattus norvegicus [31] = species: Rattus norvegicus; experiment: Radioactivity distribution in brain of tumor-bearing fischer rat after injection of [18F]fluoro-2-methylpropanoic acid after 120 min; assay type: ADME, organism-based; details: in vivo, 2 h; procedure, shortened: as §6
Rattus norvegicus [32] = species: Rattus norvegicus; experiment: Radioactivity distribution in brain of tumor-bearing fischer rat after injection of [18F]fluoro-2-methylpropanoic acid after 5 min; assay type: ADME, organism-based; details: in vivo; procedure, shortened: as §6
Rattus norvegicus [33] = species: Rattus norvegicus; experiment: Radioactivity distribution in tumor of tumor-bearing fischer rat after injection of [18F]fluoro-2-methylpropanoic acid after 60 min; assay type: ADME, organism-based; details: in vivo, 1 h; procedure, shortened: as §4
Rattus norvegicus [34] = species: Rattus norvegicus; experiment: Radioactivity distribution in liver of normal fischer rat after injection of [18F]fluoro-2-methylpropanoic acid after 60 min.; assay type: ADME, organism-based; details: in vivo, 1 h; procedure, shortened: as §2

CC(N)(C[18F])C(=O)O.Cl (centres undefined)
ID/g (Rattus norvegicus [1]): 2.97%
ID/g (Rattus norvegicus [2]): 6.36%
ID/g (Rattus norvegicus [3]): 4.74%
ID/g (Rattus norvegicus [4]): 0.05%
ID/g (Rattus norvegicus [5]): 0.04%
ID/g (Rattus norvegicus [6]): 0.83%
ID/g (Rattus norvegicus [7]): 0.5%
ID/g (Rattus norvegicus [8]): 0.32%
ID/g (Rattus norvegicus [9]): 0.72%
ID/g (Rattus norvegicus [10]): 0.33%
ID/g (Rattus norvegicus [11]): 0.55%
ID/g (Rattus norvegicus [12]): 0.44%
ID/g (Rattus norvegicus [13]): 0.24%
ID/g (Rattus norvegicus [14]): 2.48%
ID/g (Rattus norvegicus [15]): 2.93%
ID/g (Rattus norvegicus [16]): 3.46%
ID/g (Rattus norvegicus [17]): 0.22%
ID/g (Rattus norvegicus [18]): 0.22%
ID/g (Rattus norvegicus [19]): 0.84%
ID/g (Rattus norvegicus [20]): 0.13%
ID/g (Rattus norvegicus [21]): 0.38%
ID/g (Rattus norvegicus [22]): 0.23%
ID/g (Rattus norvegicus [23]): 0.28%
ID/g (Rattus norvegicus [24]): 0.53%
ID/g (Rattus norvegicus [25]): 0.22%
ID/g (Rattus norvegicus [26]): 0.22%
ID/g (Rattus norvegicus [27]): 0.4%
ID/g (Rattus norvegicus [28]): 0.33%
ID/g (Rattus norvegicus [29]): 5.31%
ID/g (Rattus norvegicus [30]): 0.54%
ID/g (Rattus norvegicus [31]): 0.05%
ID/g (Rattus norvegicus [32]): 0.035%
ID/g (Rattus norvegicus [33]): 1.96%
ID/g (Rattus norvegicus [34]): 0.5%
